# Measurements taken from ChEMBL document CHEMBL4190262, “Tuning of β-glucosidase and α-galactosidase inhibition by generation and in situ screening of a library of pyrrolidine-triazole hybrid molecules” (Eur J Med Chem, 2017).
# Active and inactive are the calls of the source. The rule behind the calls is not given here.
# Assays:
# Canavalia ensiformis = test: Inhibition of jack bean beta-N-acetylglucosaminidase at 1 mM using p-nitrophenyl glycopyranoside preincubated for 5 mins followed by substrate addition measured after 20 mins by visible absorption spectroscopic method relative to control
# How it was run: (§1)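 Test compound at 1 mM in well. Mix: 0.01–0.5 units/mL enzyme plus 10 mM p-nitrophenyl glycopyranoside (aqueous solution), buffered to the enzyme's optimal pH. Enzyme and inhibitor preincubated 5 min at rt. Substrate then added and incubated 20 min at 37 °C. Stopped with sodium borate (pH 9.8). p-Nitrophenolate read at 405 nm. Duplicates averaged.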
# Bos taurus [1] = organism: Bos taurus; test: Inhibition of bovine liver beta-glucosidase at 1 mM using p-nitrophenyl glycopyranoside preincubated for 5 mins followed by substrate addition measured after 20 mins by visible absorption spectroscopic method relative to control; how it was run: as §1
# [2] = target: T1, Beta-galactosidase (Aspergillus oryzae) (UniProt B7VU80); test: Inhibition of Aspergillus oryzae beta-galactosidase at 1 mM using p-nitrophenyl glycopyranoside preincubated for 5 mins followed by substrate addition measured after 20 mins by visible absorption spectroscopic method relative to control; how it was run: as §1
# T1 sequence (whole entry): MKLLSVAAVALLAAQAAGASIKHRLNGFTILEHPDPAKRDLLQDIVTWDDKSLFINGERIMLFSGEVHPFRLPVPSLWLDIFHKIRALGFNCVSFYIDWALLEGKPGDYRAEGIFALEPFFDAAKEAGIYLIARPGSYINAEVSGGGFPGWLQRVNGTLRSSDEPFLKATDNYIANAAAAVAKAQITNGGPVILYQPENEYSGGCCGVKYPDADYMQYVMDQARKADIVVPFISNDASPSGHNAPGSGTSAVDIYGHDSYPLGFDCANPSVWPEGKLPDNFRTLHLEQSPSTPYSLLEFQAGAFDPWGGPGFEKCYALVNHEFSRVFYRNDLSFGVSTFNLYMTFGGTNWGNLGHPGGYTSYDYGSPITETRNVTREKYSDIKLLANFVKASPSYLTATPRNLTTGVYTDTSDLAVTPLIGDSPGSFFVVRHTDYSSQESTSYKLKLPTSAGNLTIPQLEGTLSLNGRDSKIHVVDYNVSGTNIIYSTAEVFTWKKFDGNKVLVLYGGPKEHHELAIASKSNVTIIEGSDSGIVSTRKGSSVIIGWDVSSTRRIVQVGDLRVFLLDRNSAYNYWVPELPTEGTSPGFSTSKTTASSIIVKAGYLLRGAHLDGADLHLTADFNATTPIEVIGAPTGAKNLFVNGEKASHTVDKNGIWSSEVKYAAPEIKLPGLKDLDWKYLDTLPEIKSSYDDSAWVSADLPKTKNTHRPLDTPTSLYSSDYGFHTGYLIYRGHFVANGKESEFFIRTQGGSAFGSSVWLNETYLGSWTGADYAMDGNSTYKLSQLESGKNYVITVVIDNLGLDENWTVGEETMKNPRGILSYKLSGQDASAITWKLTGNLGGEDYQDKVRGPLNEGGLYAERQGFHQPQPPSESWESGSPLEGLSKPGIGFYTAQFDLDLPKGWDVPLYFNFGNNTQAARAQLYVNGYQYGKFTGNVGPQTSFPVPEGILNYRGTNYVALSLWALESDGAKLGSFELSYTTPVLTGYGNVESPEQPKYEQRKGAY
# Beta-galactosidase = target: T2, Beta-galactosidase (Bos taurus, UniProt Q58D55); test: Inhibition of bovine liver beta-galactosidase using p-nitrophenyl glycopyranoside preincubated for 5 mins followed by substrate addition measured after 20 mins by visible absorption spectroscopic method
# T2 sequence (Q58D55 whole entry): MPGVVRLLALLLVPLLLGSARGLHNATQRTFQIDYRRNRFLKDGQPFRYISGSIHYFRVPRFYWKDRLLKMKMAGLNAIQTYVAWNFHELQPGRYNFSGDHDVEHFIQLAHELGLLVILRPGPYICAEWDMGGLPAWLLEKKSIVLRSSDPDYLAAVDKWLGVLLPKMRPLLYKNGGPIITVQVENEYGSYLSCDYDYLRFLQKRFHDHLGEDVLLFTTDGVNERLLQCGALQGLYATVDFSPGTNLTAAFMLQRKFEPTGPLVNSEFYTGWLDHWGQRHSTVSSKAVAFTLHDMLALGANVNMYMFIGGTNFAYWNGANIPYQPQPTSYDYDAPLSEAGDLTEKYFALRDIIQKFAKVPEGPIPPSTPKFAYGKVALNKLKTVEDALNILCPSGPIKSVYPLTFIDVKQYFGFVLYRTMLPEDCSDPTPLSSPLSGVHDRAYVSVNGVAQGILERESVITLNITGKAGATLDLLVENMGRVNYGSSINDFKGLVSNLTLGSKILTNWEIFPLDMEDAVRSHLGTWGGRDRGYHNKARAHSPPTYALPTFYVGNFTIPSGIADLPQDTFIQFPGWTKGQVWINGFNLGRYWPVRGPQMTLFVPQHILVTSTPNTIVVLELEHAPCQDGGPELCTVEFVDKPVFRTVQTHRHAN
# How it was run: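 IC50 determined only for compounds giving ≥80% inhibition at 1 mM, read from plots of % inhibition versus inhibitor concentration. p-Nitrophenyl glycopyranoside substrate (10 mM solution) at the enzyme's optimal pH, with 0.01–0.5 units/mL enzyme. 5 min rt preincubation with enzyme, then 20 min at 37 °C. Borate stop (pH 9.8), absorbance at 405 nm. Duplicates averaged.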
# Bos taurus [3] = organism: Bos taurus; test: Inhibition of bovine kidney alpha-L-fucosidase at 1 mM using p-nitrophenyl glycopyranoside preincubated for 5 mins followed by substrate addition measured after 20 mins by visible absorption spectroscopic method relative to control; how it was run: as §1
# [4] = target: Beta-galactosidase (Escherichia coli) (UniProt Q8VNN2); test: Inhibition of Escherichia coli beta-galactosidase at 1 mM using p-nitrophenyl glycopyranoside preincubated for 5 mins followed by substrate addition measured after 20 mins by visible absorption spectroscopic method relative to control; how it was run: as §1
# Chain of Beta-galactosidase (Escherichia coli) (Q8VNN2 whole entry, looked up): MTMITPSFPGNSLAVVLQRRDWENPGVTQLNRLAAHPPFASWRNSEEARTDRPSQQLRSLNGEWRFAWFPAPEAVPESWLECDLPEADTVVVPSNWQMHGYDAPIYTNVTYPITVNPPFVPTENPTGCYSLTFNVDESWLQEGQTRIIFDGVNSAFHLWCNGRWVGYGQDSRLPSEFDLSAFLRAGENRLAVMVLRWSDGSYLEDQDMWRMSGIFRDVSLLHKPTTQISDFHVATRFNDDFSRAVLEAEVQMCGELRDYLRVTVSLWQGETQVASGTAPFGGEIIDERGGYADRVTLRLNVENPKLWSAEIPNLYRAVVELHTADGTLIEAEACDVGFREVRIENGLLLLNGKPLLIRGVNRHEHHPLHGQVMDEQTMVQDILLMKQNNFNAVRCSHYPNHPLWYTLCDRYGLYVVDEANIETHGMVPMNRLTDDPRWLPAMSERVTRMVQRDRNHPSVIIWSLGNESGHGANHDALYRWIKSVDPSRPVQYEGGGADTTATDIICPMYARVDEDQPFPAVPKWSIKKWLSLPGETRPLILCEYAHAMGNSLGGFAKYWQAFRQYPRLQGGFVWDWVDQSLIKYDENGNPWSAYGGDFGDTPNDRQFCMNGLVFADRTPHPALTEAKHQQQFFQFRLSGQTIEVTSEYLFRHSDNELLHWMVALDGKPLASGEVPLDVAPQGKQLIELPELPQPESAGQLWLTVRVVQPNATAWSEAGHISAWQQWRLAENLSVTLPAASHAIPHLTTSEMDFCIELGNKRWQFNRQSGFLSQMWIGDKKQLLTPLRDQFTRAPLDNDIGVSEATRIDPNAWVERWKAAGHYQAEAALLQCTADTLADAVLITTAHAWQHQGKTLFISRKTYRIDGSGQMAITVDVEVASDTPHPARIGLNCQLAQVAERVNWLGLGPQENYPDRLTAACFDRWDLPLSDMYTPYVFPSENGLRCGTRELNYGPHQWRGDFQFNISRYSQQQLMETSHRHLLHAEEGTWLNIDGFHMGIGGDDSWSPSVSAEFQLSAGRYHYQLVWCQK
# Alpha-galactosidase A = target: T3, Alpha-galactosidase A (Homo sapiens, UniProt P06280); test: Inhibition of human lysosomal alpha-galactosidase A using 4-methylumbelliferyl-alpha-D-galactopyranoside as substrate preincubated for 45 mins followed by substrate addition measured after 30 mins by fluorescence spectroscopic method
# T3 sequence (P06280 whole entry): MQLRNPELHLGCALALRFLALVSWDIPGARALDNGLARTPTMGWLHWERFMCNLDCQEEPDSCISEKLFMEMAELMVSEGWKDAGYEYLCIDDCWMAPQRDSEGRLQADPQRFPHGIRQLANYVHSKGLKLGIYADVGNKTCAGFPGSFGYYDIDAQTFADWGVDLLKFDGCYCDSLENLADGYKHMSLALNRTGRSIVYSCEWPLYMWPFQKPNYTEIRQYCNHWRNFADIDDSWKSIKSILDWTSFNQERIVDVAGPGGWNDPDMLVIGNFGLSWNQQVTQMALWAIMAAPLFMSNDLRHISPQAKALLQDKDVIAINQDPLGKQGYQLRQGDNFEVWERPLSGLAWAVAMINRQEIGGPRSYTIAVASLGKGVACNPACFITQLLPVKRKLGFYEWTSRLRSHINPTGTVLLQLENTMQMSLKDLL
# How it was run: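 Enzyme in 100 mM McIlvaine buffer pH 5.2 with 0.25% sodium taurocholate and 0.1% Triton X-100, with inhibitor. Preincubated at 0 °C for 45 min, then started with 3 mM 4-methylumbelliferyl glycoside substrate solution and incubated 30 min at 37 °C. Stopped with 400 mM glycine-NaOH pH 10.6. 4-Methylumbelliferone fluorescence read at ex 362/em 450 nm.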
Compound,inhibition (Canavalia ensiformis),inhibition (Bos taurus [1]) [%],inhibition [2],IC50 (Beta-galactosidase) [µM],inhibition (Bos taurus [3]) [%],inhibition [4],IC50 (Alpha-galactosidase A) [µM]
O[C@@H]1[C@H](O)CN[C@H]1Cn1cc(-c2ccccc2)nn1,inactive,< 50,inactive,458,40,inactive,–
O[C@@H]1[C@H](O)CN[C@@H]1Cn1cc(-c2ccccc2)nn1,inactive,–,41%,173,17,inactive,171
